# Sampled rows, rich in hits. Any-hit rate of the full collection: about 1.6%.
# SR-BI DiI inh – inhibitors of mouse SR-BI mediated HDL lipid uptake. inhibition, % at 12.5 µM. AID 488896. Q61009. 0.96% of 320,000 active. ldlA[mSR-BI] CHO cells, DiI-HDL uptake fluorescence, 3 h;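 active = mean replicate inhibition of at least 70% and a set share of replicates each scoring 70 or more; inconclusive = meets just one of the two criteria; inactive = fails both criteria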;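 note: 0% = median of neutral control wells and 100% = median of positive control wells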
# SR-BI uptake up – enhances SR-BI lipid uptake from DiI-HDL | CHO ldlA[mSR-BI] cells, DiI-HDL uptake fluorescence, 3 h; 100 = double the neutral-control signal | activation, % at 12.5 µM | 0.096% of 320,000 active;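 active = mean replicate activation of at least 60% and every replicate at or above 60%; inconclusive = mean or all-replicate condition met, but not both; inactive = mean below 60% and not all replicates reaching 60%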;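 note: 0% = median plate neutral-control signal and 100% = twice that signal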
#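 Assay system: CHO ldlA[mSR-BI] cells, LDL receptor-null, SR-BI overexpressing; medium: Ham's F12 with 0.5% BSA, HEPES 25 mM, pH 7.4; also added: DiI-HDL 10 µg/mL; timing: 3 h uptake period with compound, 37 °C; signal: DiI fluorescence, bottom read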
# dFosB act – activators of mouse delta FosB homodimer | P13346 | purified delta FosB, TAMRA-CDK5 oligo fluorescence polarization; percent of positive-control signal above neutral wells | activation, % at 25 µM | 0.99% of 340,000 active | AID 493131;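 active = mean activation above about 17%, with every replicate also reaching it, limit read from the data, passing the limit was not always enough; inconclusive = only one of the two conditions met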
# Target sequence (P13346 whole entry, looked up): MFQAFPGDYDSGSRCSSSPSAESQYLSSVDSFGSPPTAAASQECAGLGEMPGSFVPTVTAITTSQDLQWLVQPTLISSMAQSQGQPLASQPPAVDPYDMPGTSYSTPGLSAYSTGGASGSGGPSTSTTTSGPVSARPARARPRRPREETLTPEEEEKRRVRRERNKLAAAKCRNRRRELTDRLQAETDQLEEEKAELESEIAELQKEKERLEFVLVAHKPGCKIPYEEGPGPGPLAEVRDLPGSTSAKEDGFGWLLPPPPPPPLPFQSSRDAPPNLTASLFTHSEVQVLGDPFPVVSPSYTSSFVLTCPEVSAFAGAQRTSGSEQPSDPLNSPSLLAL
# RAD54 branch – RAD54 (human) branch migration inhibition; RAD54 Holliday junction branch migration, FAM/BHQ fluorescence; Q92698; AID 602329; inhibition, % at 10.4 µM; 0.14% of 360,000 active;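 active = mean normalized replicate activity at least 40 and at least half of replicates scoring 40 or more; inconclusive = only one of the two criteria met; inactive = mean below 40 and under half of replicates reaching 40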;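 note: 0% = median of neutral control wells and 100% = median of positive control wells; inhibitors cause a drop in the FAM fluorescence signal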
# S100A4 MyoIIA – inhibitors of human S100A4 binding to myosin IIA peptide. 0.14% of 360,000 active. S100A4/TAMRA-MyoIIA peptide fluorescence polarization. AID 652163. P26447. inhibition, % at 10.7 µM;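 active = mean inhibition of at least 70% across replicates, with every replicate also reaching that level; inconclusive = mean inhibition reaches 70% but some replicates fall short; inactive = mean inhibition below 70%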
# Target sequence (P26447 whole entry, looked up): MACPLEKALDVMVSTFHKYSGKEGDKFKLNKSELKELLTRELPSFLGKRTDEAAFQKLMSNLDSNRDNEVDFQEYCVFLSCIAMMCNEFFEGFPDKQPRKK
#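 System – human S100A4 monomer protein, biochemical binding assay · Buffer or medium – Calcium-containing HEPES buffer, pH 7.2 · Timing – 5 min between mix addition and reading · Also added – TAMRA-labelled myosin IIA heavy-chain peptide probe, 5 nM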
# PvdQ acylase – P. aeruginosa PvdQ acylase inhibition | purified PvdQ acylase, fluorescence plate reader | inhibition, % at 10 µM | 0.063% of 340,000 active; in the data active = inhibition above about 30%, passing the limit was not always enough; inconclusive = no clear call, values can overlap the other calls;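 note: 0% = vehicle neutral wells and 100% = reference inhibitor wells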
# * marks the source's active call; other numbers are inactive results; ? = inconclusive; · = no result shown.
SMILES,SR-BI DiI inh,SR-BI uptake up,dFosB act,RAD54 branch,S100A4 MyoIIA,PvdQ acylase
c1cc2c3c(cccc3c1)NC1(CCCCCC1)N2,22,-22,23*,-1,·,6
O=C(Nc1ccc(N2CCCC2)cc1)c1ccccc1[N+](=O)[O-],8,-8,25*,5,-10,1
COc1ccc(C(=O)Nc2cccc(OC(=O)c3ccc(C)c(C)c3)c2)cc1,6,-6,-7,-2,·,-13
O=C(C1CCN(c2nnc(-n3cccc3)s2)CC1)N1CCN(c2cccc(C(F)(F)F)c2)CC1,72*,-72,-9,3,·,-6
CNC(=S)Nc1cc2oc3ccccc3c2cc1OC,94*,-94,2,-11,-9,-8
O=C(CSc1nc2c([nH]c3ccccc32)c(=O)n1-c1ccccc1)N1CCOCC1,-8,8,-3,1,0,-10
COc1cc2[nH]c3c(N4CCN(c5ccc(Cl)cc5)CC4)ncnc3c2cc1OC,53,-53,5,6,·,-5
Cc1ccc2c(c1)c1ccc3c(c1n2C)C(=O)C=CC3=O,71*,-71,-15,-10,-1,-17
CC1=C(/C=C/C(C)=C/C=C/C(C)=C\C(=O)O)C(C)(C)CCC1,2,-2,-3,-1,2,-8
Cc1ccc(C(C#N)c2ccc3c(C(F)(F)F)cc(C(F)(F)F)nc3n2)cc1 (centres undefined),?,-74,-5,·,·,-11
O=C(c1ccco1)N1CCN(C(=O)C2CC2)CC1,-67,67*,1,-2,4,-7
C#CCSc1nnc(-c2sc(-c3ccccc3)nc2C)n1C,74*,-74,-7,-3,·,-10
CCOc1ccccc1NC(=O)Nc1ccsc1C(=O)OC,79*,-79,-13,-8,0,-17
CCCSc1nc(C)c2cc(C)cc(C)c2n1,38,-38,-8,·,·,-9
CCN(CC)S(=O)(=O)c1ccc2oc(C(=O)NCc3ccc(C)cc3)c(C)c2c1,76*,-76,-10,-9,-5,-3
Cc1nc(N2CCCCC2)sc1C(=O)c1cccc([N+](=O)[O-])c1,55,-55,5,·,-11,4
CCCNC(=O)Nc1ccc2c(c1)C(=O)N(C)[C@H]1CC[C@H](CC(=O)NC3CCC3)O[C@@H]1CO2,·,·,·,-7,34,·
O=C1CC(C(=O)N2CCN(c3ccccn3)CC2)CN1Cc1ccccc1Cl (centres undefined),-8,8,2,14,185*,-10
Cc1ccccc1S(=O)(=O)N(C)C[C@H]1OCc2ccccc2-c2c(n(C)c3ccccc23)C(=O)N([C@@H](C)CO)C[C@H]1C,·,·,·,-3,·,·
C[C@@H]1CN([C@H](C)CO)C(=O)c2cc(N(C)C)ccc2O[C@@H](C)CCCCO[C@@H]1CN(C)C(=O)NC1CCCCC1,·,·,·,-11,104*,·
Cc1ccccc1C(=O)N1CCN(c2ccc(NC(=O)c3cccnc3Cl)cc2)CC1,76*,-76,2,·,1,-17
O=C(Nc1ccc2c(c1)OCO2)c1cc2ncc(Br)cn2n1,-23,23,28*,5,·,-6
COc1ccc(-c2sc3ccc(OC)cc3c2-c2ccc(OC)nc2)cc1,75*,-75,4,-15,1,16
CO[C@H]1CN(C)C(=O)c2cc(NC(=O)Nc3cccc(Cl)c3)ccc2OC[C@H](C)N(C)C[C@@H]1C,·,·,·,13,4,·
Cc1c(C(=O)N2CCCCC2)sc(NC(=O)C(C)C)c1C#N,9,-9,-8,·,-1,-4
CCCc1nc2ccc(NC(=O)NCCC(=O)OCC)cc2c(=O)n1Cc1ccc(Cl)cc1,72*,-72,-5,4,·,9
CCCCn1c(N)c(N(CCC(C)C)C(=O)C2CC(=O)N(c3ccc4c(c3)OCCO4)C2)c(=O)[nH]c1=O (centres undefined),-29,29,0,-3,-1,-10

# High-throughput results from PubChem BioAssay.
